Results collected from several papers.
Lines come from different studies, so protocols differ.
HTR2C: 5-hydroxytryptamine receptor 2C (HTR2C, Homo sapiens, UniProt P28335)
TOP2A: DNA topoisomerase 2-alpha (TOP2A, Homo sapiens, UniProt P11388)
DHFR: Dihydrofolate reductase (DHFR, Homo sapiens, UniProt P00374)
FAAH: Fatty-acid amide hydrolase 1 (FAAH, Homo sapiens, UniProt O00519)
HTR2B: 5-hydroxytryptamine receptor 2B (HTR2B, Homo sapiens, UniProt P41595)

| Compound | target | read-out | action | technique | setting | IC50 [µM] |
| --- | --- | --- | --- | --- | --- | --- |
| Cc1[nH]c2ccccc2c1SCCNC(=O)C1NCCC1C1CC1 (stereo not drawn) | HTR2C | calcium signal | antagonist |  |  | 38.2 |
| Cc1nc(CSc2nc(SCc3cc(F)cc(C(F)(F)F)c3)nc(=O)[nH]2)cs1 | TOP2A | enzyme activity | inhibitor |  |  | 55 |
| Nc1ccccc1OC(=O)C=Cc1ccc(O)c(O)c1 | DHFR | enzyme activity | inhibitor | absorbance |  | 16.9 |
| S=C(NN=Cc1ccc(N2CCCCC2)cc1)Nc1ccc(Br)cc1 | DHFR | enzyme activity | inhibitor |  |  | 26.1 |
| O=c1nc(SCc2cc(F)cc(C(F)(F)F)c2)nc(SCc2nc3ccccc3[nH]2)[nH]1 | TOP2A | enzyme activity | inhibitor |  |  | 31.7 |
| S=C(NCCc1ccccc1)NN=Cc1ccc(N2CCCCC2)cc1 | DHFR | enzyme activity | inhibitor |  |  | 22.9 |
| CC(=O)Nc1ccc(Nc2nc(-c3sc(N)nc3C)cs2)cc1 | Lysyl oxidase homolog 1 (LOXL1, Homo sapiens, UniProt Q08397) | enzyme activity | inhibitor | fluorescence | with preincubation | > 10 |
| O=c1nc(SCc2cc(F)cc(C(F)(F)F)c2)nc(SCc2ccc3ccccc3n2)[nH]1 | TOP2A | enzyme activity | inhibitor |  |  | 18.6 |
| Cc1ccc(CNC(=S)NN=Cc2ccc(N3CCCCC3)cc2)cc1 | DHFR | enzyme activity | inhibitor |  |  | 33.9 |
| O=C(Nc1ccc(-c2ccnc3ccccc23)cc1)C1CCN(S(=O)(=O)c2ccccc2Cl)CC1 | FAAH | enzyme activity | inhibitor | fluorescence |  | 0.0887 |
| O=C(c1cc(C2CCNC2)[nH]n1)N1CCC(c2cccc(Cl)c2)C1 (stereo not drawn) | HTR2C | calcium signal | antagonist |  |  | 8.5 |
| O=C(Nc1ccc(-c2cccc3cccnc23)cc1)C1CCN(S(=O)(=O)c2ccccc2Cl)CC1 | FAAH | enzyme activity | inhibitor | fluorescence |  | 0.135 |
| NCC1Cc2cc(F)ccc2N(C(=O)Cc2cc(F)ccc2Br)C1 (stereo not drawn) | HTR2C | calcium signal | antagonist |  |  | 43.4 |
| O=C(C=Cc1ccc(O)c(O)c1)OCCc1ccccc1 | DHFR | enzyme activity | inhibitor | absorbance |  | 11.5 |
| O=C1CC(CCNCc2ccc(-c3cccc(Br)c3)o2)CN1 (stereo not drawn) | HTR2B | calcium signal | antagonist |  |  | 8.62 |
| O=c1nc(SCc2cc(F)cc(C(F)(F)F)c2)nc(SCc2cccc(C(F)(F)F)c2)[nH]1 | TOP2A | enzyme activity | inhibitor |  |  | 14.5 |
| CN(C(=O)c1cn[nH]n1)C1CCN(CCc2cccc(Cl)c2Cl)C1 (stereo not drawn) | HTR2B | calcium signal | antagonist |  |  | 5.53 |
| S=C(NN=Cc1ccc(N2CCCCC2)cc1)Nc1cccc(Cl)c1Cl | DHFR | enzyme activity | inhibitor |  |  | 47.3 |
| O=C(Nc1ccc(-c2ccc3ncccc3c2)cc1)C1CCN(S(=O)(=O)c2ccccc2Cl)CC1 | FAAH | enzyme activity | inhibitor | fluorescence |  | 0.0508 |
| S=C(NN=Cc1ccc(N2CCCCC2)cc1)Nc1cccc(Br)c1 | DHFR | enzyme activity | inhibitor |  |  | 30.2 |
| Cc1[nH]c2ccccc2c1C(=O)C(C)N1CCC(c2nccn2C)C1 (stereo not drawn) | HTR2B | calcium signal | antagonist |  |  | 0.0369 |
| CC(C)NCC(COc1cccc2ccccc12)OC(=O)C=Cc1ccc(O)c(O)c1 (stereo not drawn) | DHFR | enzyme activity | inhibitor | absorbance |  | 0.048 |
| COc1ccc(NC(=S)NN=Cc2ccc(N3CCCCC3)cc2)cc1 | DHFR | enzyme activity | inhibitor |  |  | 44.6 |
| Cc1nc(CSc2nc(SCc3ccc(C(F)(F)F)cc3)nc(=O)[nH]2)cs1 | TOP2A | enzyme activity | inhibitor |  |  | 64.7 |
| O=C(C=Cc1ccc(O)c(O)c1)OCc1ccccc1 | DHFR | enzyme activity | inhibitor | absorbance |  | 12.6 |
| S=C(NCc1ccccc1)NN=Cc1ccc(N2CCCCC2)cc1 | DHFR | enzyme activity | inhibitor |  |  | 31.3 |
| Cc1cccc(OCCCC(=O)N2CCNCc3ccccc32)c1 | HTR2B | calcium signal | antagonist |  |  | 16.9 |
| O=C(Nc1ccc(-c2cccc3ncccc23)cc1)C1CCN(S(=O)(=O)c2ccccc2Cl)CC1 | FAAH | enzyme activity | inhibitor | fluorescence |  | 0.0196 |
| c1ccc(O[C@H]2CCN(Cc3ccc(-c4ccn[nH]4)o3)C2)cc1 | HTR2B | calcium signal | antagonist |  |  | 15.6 |
| O=[N+]([O-])c1ccc(NC(=S)NN=Cc2ccc(N3CCCCC3)cc2)cc1 | DHFR | enzyme activity | inhibitor |  |  | 16.2 |
